Screening data from PubChem BioAssay.
FGF22 binding: FGF22 (human) thermal shift binding | Q9HCT0 | recombinant FGF22 thermal shift, SYPRO orange fluorescence; percent of sucrose octasulfate shift, DMSO zero | activity (Tm shift, normalised), % at 9.99 µM | actives 1.5% (n = 340,000);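 active means mean Tm shift, scaled 0 neutral to 100 positive control, at about 1.3% or above, every replicate too, limit read from the data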
ABCB6 inh MLPCN: blocks the human ABCB6 transporter; K562-ABCB6 porphyrin accumulation, flow cytometry, 1 h; stronger effect = lower value; actives 0.19% (n = 360,000); AID 602162; fluorescence ratio to DMSO, % at 10 µM; Q9NP58;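 active means fluorescence ratio to DMSO below 75%, the collection mean minus 3 SD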;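 further: signal is porphyrin accumulated inside mitochondria; 100% equals median channel fluorescence of DMSO control wells; lower ratio means ABCB6 inhibition with less porphyrin fluorescence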
Granule exo inh: lytic granule exocytosis inhibition. TALL-104 LAMP-1 surface exposure, flow cytometry; cells stimulated with thapsigargin and PMA. actives 0.66% (n = 360,000). inhibition, % at 10 µM;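 active means inhibition above about 55%, limit read from the data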
MT1-MMP act inh: MT1-MMP (human) activation inhibition; AID 651647; GFP/RFP ratio change, % at 20 µM; actives 0.061% (n = 360,000); HT1080 RFP-PRO-GFP cells, GFP/RFP ratio fluorescence, overnight; percent of plate control window, DMSO zero;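 active means GFP/RFP ratio change of at least 30% with cell ATP level not reduced by more than half and red fluorescence within 50% of control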
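system = RFP-PRO-GFP reporter HT1080 cells | dosing = 20 µM single dose, 1% DMSO | timing = overnight cell settling, then overnight compound exposure, 37 °C, 5% CO2 | read-out basis = GFP/RFP fluorescence ratio | controls = DMSO and RFP-L50D-GFP cell wells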
DAGLB inh: blocks human DAGLB lipase activity | AID 504411 | Q8NCG7 | HEK293T DAGLB membrane lysate, EnzChek fluorogenic substrate | inhibition, % at 5.17 µM | actives 0.059% (n = 340,000); in the data active means inhibition above about 34%;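 further: 0% = enzyme with vehicle and 100% = wells lacking enzyme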
VLA-4 inh: inhibition in a human VLA-4 binding assay; P13612; VLA-4 expressing cells, ligand binding flow cytometry; inhibition, % (about 7 µM as worked out from the volumes in the protocol); actives 0.2% (n = 330,000); AID 2557; in the data active means inhibition above about 50%
ABCB6 inh CP1: blocks the human ABCB6 transporter. ratio response (% of DMSO), % at 10 µM. 700 tested, under 10 active. K562-ABCB6 porphyrin accumulation, flow cytometry, 1 h; stronger effect = lower value. shares compounds with ABCB6 inh MLPCN;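 active means repeat-averaged ratio response below 75% of DMSO, the collection mean minus 3 SD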;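 further: median porphyrin fluorescence at 575 nm with 488 nm excitation from mitochondria; lower ratio means less porphyrin signal so ABCB6 inhibition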
Starred values were filed as active, the others as inactive; / = no result given. Only some compounds are listed: those with a hit (about 2% of all), similar ones and a draw of the others.

SMILES	FGF22 binding	ABCB6 inh MLPCN	Granule exo inh	MT1-MMP act inh	DAGLB inh	VLA-4 inh	ABCB6 inh CP1
CN1C(=O)c2cc(NC(=O)c3cccc(C(F)(F)F)c3)ccc2OC[C@H]2O[C@H](CC(=O)NCCN3CCCC3)CC[C@H]21	0	/	/	/	/	/	/
CCN1CCN(S(=O)(=O)c2ccc(OC)c(Br)c2)CC1	/	74*	1	0	2	2	100
CCOc1ccc(N2C(=O)CS(=O)(=O)C2c2ccccc2)cc1 (stereo not given)	0	/	/	/	/	/	/
COC(=O)[C@@H](NC(=O)Nc1ccc(S(N)(=O)=O)cc1)C(C)C	0	71*	-2	5	0	22	103
CC(C)NC(=O)N(C)C[C@H]1Oc2c(NC(=O)CCCCCC(=O)Nc3ccccc3N)cccc2C(=O)N([C@H](C)CO)C[C@H]1C	0	/	/	/	/	/	/
OCCOCCn1c(CCNc2nc(-c3ccc(F)cc3)cs2)nc2cc(C(F)(F)F)ccc21	0	73*	4	3	2	-10	100
Clc1ccccc1-c1nnc2sc(C3COc4ccccc4O3)nn12 (stereo not given)	/	44*	4	4	0	-1	100
CCN1C(=O)c2ccccc2S(=O)(=O)c2ccc(C(=O)NCCCN(CC(C)C)CC(C)C)cc21	0	66*	27	0	0	2	101
O=C(c1ccco1)N1CCC(c2nc3c(nnn3Cc3ccc(F)cc3)c(=O)[nH]2)CC1	0	98	3	5	1	12	100
C[C@H]1CN([C@@H](C)CO)S(=O)(=O)c2ccc(C3=CCCC3)cc2O[C@@H]1CN(C)C(=O)c1ccncc1	0	/	/	/	/	/	/
CCCNC(=O)N(C)C[C@@H]1Oc2cc(C#CCC(C)C)ccc2S(=O)(=O)N([C@H](C)CO)C[C@H]1C	0	/	/	/	/	/	/
CC(=O)Nc1c(C)ccc(CNC(=O)COc2ccc(F)cc2)c1C	0	92	1	4	-1	-5	/
O=C(COC(=O)CCCC1=NS(=O)(=O)c2ccccc2N1)Nc1ccc(Br)cc1	0	104	-5	-12	3	-5	97
C[C@H](CO)N1C[C@H](C)[C@H](CN(C)Cc2ccc(Oc3ccccc3)cc2)Oc2c(NS(=O)(=O)c3cccs3)cccc2C1=O	0	/	/	/	/	/	/
O=C(OCC(=O)N1CCN(c2ccccc2)CC1)c1ccc2ccccc2n1	/	74*	0	1	1	2	99
Cc1noc(C)c1S(=O)(=O)N(C)C[C@H]1Oc2ccc(NC(=O)NC3CCCCC3)cc2CC(=O)N([C@H](C)CO)C[C@H]1C	0	/	/	/	/	/	/
CCOC(=O)N1CCN(S(=O)(=O)c2ccc(F)c(C(=O)Nc3cccc(C)c3C)c2)CC1	0	72*	2	-3	0	7	99
Cc1cccc(C(C)C)c1NC(=O)COC(=O)CCC(=O)N(CC(C)C)c1c(N)n(CC(C)C)c(=O)[nH]c1=O	0	97	-6	-1	0	/	99
O=C(NCCc1csc(-c2cccnc2)n1)c1ccc(Cl)cc1	0	74*	0	0	1	-10	101
CC(=O)c1ccc(NC(=O)Nc2ccncc2)cc1	43	96	6	3	0	5	/
CC(=O)NS(=O)(=O)c1ccc(NC(=S)NC(=O)CC(C)C)cc1	0	100	1	-1	/	5	/
Cc1ccc(F)c(S(=O)(=O)NC(=O)C2(C)CCN2C(=O)C2(c3ccc(Cl)cc3)CC2)c1 (stereo not given)	0	975	-2	-1	/	/	99
CN(C)CCCNC(=O)C[C@@H]1CC[C@H]2[C@@H](COc3ccc(NS(C)(=O)=O)cc3C(=O)N2C)O1	0	/	/	/	/	/	/
COc1cc(/C=C/c2cc[n+](C)cc2)ccc1OCC(=O)Nc1ccccc1	0	96	-12	-1	1	-11	/
O=c1cc(CSc2nnnn2-c2ccccc2)nc2nc[nH]n12	/	64*	0	-4	3	28	98
Cc1c(C(=O)Nc2ccc(OC(F)(F)F)cc2)sc2nc3n(c(=O)c12)CCC3	/	66*	0	-1	1	2	98
O=[N+]([O-])c1cccc(COc2ncnc3cc([N+](=O)[O-])ccc23)c1	0	10*	1	2	5	-2	96
